Laboratory results: ChEMBL document CHEMBL4014319, “Tolvaptan-Type Vasopressin Receptor Ligands: Important Role of Axial Chirality in the Active Form” (J Med Chem, 2017)
pKi: −log10 of the molar value. One block for each compound: values may come before it.

How the values were obtained:
[1] = target: Vasopressin V1a receptor (Homo sapiens, UniProt P37288); assay: Displacement of [125I] phenylacetyl-D-Tyr(Me)-Phe-Gln-Asn-Arg-Pro-Arg-Tyr-NH2 from human recombinant vasopressin V1a receptor expressed in HEK293 after 2 hrs by liquid scintillation counting method; format: cell-based
Method in brief: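 Recombinant human V1a receptor expressed in HEK-293 cells, tested in 50 mM Tris-HCl pH 7.4 buffer with 5 mM MgCl2 and 0.1% BSA. Incubation 2 h at 25 °C in 1% DMSO. Compounds were ≥99% pure by HPLC and were kept at low temperature after isolation to prevent isomerization. Ki is the mean of duplicate measurements.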

[2] = target: Vasopressin V2 receptor (Homo sapiens, UniProt P30518); assay: Displacement of [3H] (Arg8)-vasopressin from human vasopressin V2 receptor expressed in CHOK1 cell membranes after 2 hrs by liquid scintillation counting method
Method in brief: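 Membranes (9 μg aliquot) prepared from CHO-K1 cells stably transfected with human V2 receptor, in 50 mM Tris-HCl pH 7.4, 10 mM MgCl2, 0.1% BSA. Incubated with 4 nM [3H](Arg8)-vasopressin for 2 h at 25 °C in 1% DMSO. Compounds were ≥99% pure by HPLC. Ki is the mean of duplicate measurements.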

Vasopressin V1a receptor, sequence (P37288 whole entry): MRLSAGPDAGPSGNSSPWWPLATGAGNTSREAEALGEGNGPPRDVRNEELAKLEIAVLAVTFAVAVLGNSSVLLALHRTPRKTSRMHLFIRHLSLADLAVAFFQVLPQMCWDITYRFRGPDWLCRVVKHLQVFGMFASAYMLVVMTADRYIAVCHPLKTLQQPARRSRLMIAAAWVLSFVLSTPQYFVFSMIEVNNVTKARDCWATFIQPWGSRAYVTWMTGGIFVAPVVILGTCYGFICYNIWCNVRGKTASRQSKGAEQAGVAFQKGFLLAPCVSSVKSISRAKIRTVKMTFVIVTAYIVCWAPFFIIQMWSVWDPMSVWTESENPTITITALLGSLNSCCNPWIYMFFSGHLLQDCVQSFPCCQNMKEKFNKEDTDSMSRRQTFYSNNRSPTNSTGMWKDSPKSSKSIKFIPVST
Vasopressin V2 receptor, sequence (P30518 whole entry): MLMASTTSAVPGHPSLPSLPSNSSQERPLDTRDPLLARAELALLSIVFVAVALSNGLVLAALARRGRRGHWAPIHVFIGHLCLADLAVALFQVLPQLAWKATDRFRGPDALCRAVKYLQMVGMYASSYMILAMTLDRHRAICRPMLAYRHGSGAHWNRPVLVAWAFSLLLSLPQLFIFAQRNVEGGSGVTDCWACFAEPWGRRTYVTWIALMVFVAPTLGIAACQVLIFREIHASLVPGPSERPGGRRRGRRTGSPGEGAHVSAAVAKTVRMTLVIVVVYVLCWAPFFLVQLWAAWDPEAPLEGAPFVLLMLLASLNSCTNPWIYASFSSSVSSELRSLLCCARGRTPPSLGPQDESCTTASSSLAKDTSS

Compound: Cc1ccccc1C(=O)Nc1ccc(C(=O)N2CCC[C@@H](O)c3cccc(C)c32)cc1
pKi [1]: 8.55
pKi [2]: 6.85

Compound: Cc1ccccc1C(=O)Nc1ccc(C(=O)N2CCC[C@H](O)c3cccc(C)c32)cc1
pKi [1]: 8.33
pKi [2]: 7.27

Compound: Cc1ccccc1C(=O)Nc1ccc(C(=O)N2CCC[C@H](O)c3c(C)cccc32)cc1
pKi [1]: 8.69
pKi [2]: 7.34

Compound: Cc1ccccc1C(=O)Nc1ccc(C(=O)N2CCC[C@H](O)c3ccccc32)cc1
pKi [1]: 8.73
pKi [2]: 8.31

Compound: Cc1ccccc1C(=O)Nc1ccc(C(=O)N2CCCC(O)c3ccccc32)cc1 (racemic)
pKi [1]: 8.80
pKi [2]: 8.12

More lines, in order of rising pKi [1], values ahead:

pKi [1]: 7.11
pKi [2]: 5.75
Compound: Cc1ccccc1C(=O)Nc1ccc(C(=O)N2CCC[C@@H](O)c3c(C)cccc32)cc1 (atropisomer aR)

pKi [1]: 8.17
pKi [2]: 6.80
Compound: Cc1ccccc1C(=O)Nc1ccc(C(=O)N2CCCC(O)c3c(C)cccc32)cc1 (racemic)

pKi [1]: 8.20
pKi [2]: 6.77
Compound: Cc1ccccc1C(=O)Nc1ccc(C(=O)N2CCCC(O)c3cccc(C)c32)cc1 (stereo not drawn)

pKi [1]: 8.99
pKi [2]: 8.08
Compound: Cc1ccccc1C(=O)Nc1ccc(C(=O)N2CCC[C@@H](O)c3ccccc32)cc1
